Results from ChEMBL document CHEMBL2384939, “Synthesis of pyrazolo[1,5-a]pyrimidine linked aminobenzothiazole conjugates as potential anticancer agents” (Bioorg Med Chem Lett, 2013).
The source made the active and inactive calls. The calls are words filed in the database; no cut-off is given here.

Legend:
[1] = tested on: A549; assay: Induction of apoptosis in human A549 cells assessed as DNA fragmentation at 2 uM after 48 hrs by agarose gel electrophoresis; type: functional, cell-based
Summary of the method: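 A549 cells (1×10^6) seeded in six-well plates for 24 h, then exposed to 2 µM compound or roscovitine for 48 h and pelleted. Lysate treated with SDS and RNase-A (2 h, 56 °C), then proteinase K (2 h, 37 °C). DNA precipitated with ammonium acetate/cold ethanol, dissolved in TE, and laddering resolved on 2% agarose gel against a 50 bp marker.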

[2] = tested on: A549; assay: Induction of apoptosis in human A549 cells assessed as formation of apoptotic bodies at 2 uM after 48 hrs by Hoechst staining assay; type: functional, cell-based
Summary of the method: (§1)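 A549 cells (10,000 per 18-mm coverslip) grown 24 h, then given 2 µM compound for 48 h, with 0.001% DMSO vehicle and roscovitine controls. Hoechst 33258 (0.5 mg/mL) in 4% paraformaldehyde was added for 30 min. Randomly chosen fields were imaged by fluorescence microscopy and apoptotic cells scored manually by cytoplasmic condensation, apoptotic bodies and nuclear fragmentation.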

[3] = tested on: A549; assay: Induction of apoptosis in human A549 cells assessed as cytoplasmic condensation at 2 uM after 48 hrs by Hoechst staining assay; type: functional, cell-based; summary of the method: as §1
[4] = tested on: A549; assay: Cell cycle arrest at human A549 cells assessed as accumulation at G0/G1 phase at 1 uM after 48 hrs by propidium iodide-staining-based FACS flow cytometric analysis (reference value: 81.33%); type: functional
[5] = tested on: MCF7; assay: Cytotoxicity against human MCF7 cells after 48 hrs by MTT assay; type: functional, cell-based; conditions: MCF7, 48 h
Summary of the method: (§2)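 MTT assay: […] were plated in DMEM with 10% FBS and incubated for 24 h at 37 °C under CO2. Compounds diluted in culture medium were added alongside a vehicle control for 48 h. MTT (10 µl of a 5 mg/ml stock) was added for a further 4 h. The supernatant was then removed, the formazan dissolved in DMSO, and absorbance read at 540 nm. IC50 was derived.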

[6] = tested on: DU-145; assay: Cytotoxicity against human DU145 cells after 48 hrs by MTT assay; type: functional, cell-based; conditions: DU-145, 48 h; summary of the method: as §2
[7] = tested on: CAKI-1; assay: Cytotoxicity against human Caki1 cells after 48 hrs by MTT assay; type: functional; conditions: CAKI-1, 48 h
[8] = tested on: 786-0; assay: Cytotoxicity against human 786-0 cells after 48 hrs by MTT assay; type: functional; conditions: 786-0, 48 h
[9] = tested on: SK-OV-3; assay: Cytotoxicity against human SKOV3 cells after 48 hrs by MTT assay; type: functional; conditions: SK-OV-3, 48 h
[10] = Cytotoxicity against human NCI-ADR-RES cells after 48 hrs by MTT assay; type: functional
[11] = tested on: SK-MEL-5; assay: Cytotoxicity against human SK-MEL-5 cells after 48 hrs by MTT assay; type: functional; conditions: SK-MEL-5, 48 h
[12] = tested on: SK-MEL-28; assay: Cytotoxicity against human SK-MEL-28 cells after 48 hrs by MTT assay; type: functional; conditions: SK-MEL-28, 48 h
[13] = tested on: MDA-MB-435; assay: Cytotoxicity against human MDA-MB-435 cells after 48 hrs by MTT assay; type: functional; conditions: MDA-MB-435, 48 h
[14] = tested on: Malme-3M; assay: Cytotoxicity against human MALME-3M cells after 48 hrs by MTT assay; type: functional
[15] = tested on: LOX IMVI; assay: Cytotoxicity against human LOXIMVI cells after 48 hrs by MTT assay; type: functional
[16] = tested on: SF-539; assay: Cytotoxicity against human SF539 cells after 48 hrs by MTT assay; type: functional; conditions: SF-539, 48 h
[17] = tested on: KM12; assay: Cytotoxicity against human KM12 cells after 48 hrs by MTT assay; type: functional; conditions: KM12, 48 h
[18] = tested on: SF-268; assay: Cytotoxicity against human SF268 cells after 48 hrs by MTT assay; type: functional; conditions: SF-268, 48 h
[19] = tested on: NCI-H522; assay: Cytotoxicity against human NCI-H522 cells after 48 hrs by MTT assay; type: functional; conditions: NCI-H522, 48 h
[20] = tested on: NCI-H322M; assay: Cytotoxicity against human NCI-H322M cells after 48 hrs by MTT assay; type: functional
[21] = tested on: NCI-H23; assay: Cytotoxicity against human NCI-H23 cells after 48 hrs by MTT assay; type: functional; conditions: NCI-H23, 48 h
[22] = Cytotoxicity against human EKVX cells after 48 hrs by MTT assay; type: functional
[23] = tested on: CCRF-CEM; assay: Cytotoxicity against human CCRF-CEM cells after 48 hrs by MTT assay; type: functional
[24] = tested on: UO-31; assay: Cytotoxicity against human UO31 cells after 48 hrs by MTT assay; type: functional; conditions: UO-31, 48 h
[25] = tested on: OVCAR-4; assay: Cytotoxicity against human OVCAR4 cells after 48 hrs by MTT assay; type: functional; conditions: OVCAR-4, 48 h
[26] = tested on: MOLT-4; assay: Cytotoxicity against human MOLT4 cells after 48 hrs by MTT assay; type: functional; conditions: MOLT-4, 48 h
[27] = tested on: RPMI-8226; assay: Cytotoxicity against human RPMI8226 cells after 48 hrs by MTT assay; type: functional; conditions: RPMI-8226, 48 h

SMILES	Activity [1]	Activity [2]	Activity [3]	Activity [4]	GI50 [5]	IC50 [5]	GI50 [6]	IC50 [6]	GI50 [8]	GI50 [9]	GI50 [14]	GI50 [16]	GI50 [18]	GI50 [19]	GI50 [20]	GI50 [21]	GI50 [22]	GI50 [23]	further results
COc1cc(-c2cc(C(=O)Nc3nc4ccccc4s3)nc3cc(-c4ccccc4)nn23)cc(OC)c1OC	Active	Active	Active	42.29%	22.4 µM	2.88 µM	65 µM	3.16 µM	2.5 µM	12.5 µM	12 µM	1.3 µM	4.5 µM	1.9 µM	67.5 µM	11.5 µM	42 µM	54 µM	GI50 [7]: 53.7 µM; GI50 [10]: 19.6 µM; GI50 [11]: 13.8 µM; GI50 [12]: 3.3 µM; GI50 [13]: 2.6 µM; GI50 [15]: 5.5 µM; GI50 [17]: 22 µM
O=C(Nc1nc2ccccc2s1)c1cc(-c2ccc(F)cc2)n2nc(-c3ccccc3)cc2n1	Active	Active	Active	35.34%	5.2 µM	2.29 µM	4.9 µM	2.08 µM	2.1 µM	2.3 µM	3.7 µM	2.6 µM	3.8 µM	2.5 µM	5.8 µM	2.8 µM	6.6 µM	1.8 µM	GI50 [24]: 1.9 µM; GI50 [25]: 1.8 µM; GI50 [26]: 21 µM; GI50 [27]: 5.5 µM
